Data set [1] in a line: Lipophilicity, log K of the compound in methanol-water mixture by HPLC analysis. It counts as physicochemical.
For the next data set, the system named is HepG2. Kind of data set: Cytotoxicity against human HepG2 cells. The format is cell-based.
The nature of data set [2]: Selectivity index, ratio of IC50 for human HepG2 cells to MIC for Mycobacterium tuberculosis H37Rv CNCTC My 331/88. It counts as functional. The essentials:
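Cytotoxicity was measured as the decrease in viability of human liver Hep G2 cells, read colorimetrically by tetrazolium salt reduction over a dilution series. IC50 was taken from this readout, and SI was calculated as the Hep G2 IC50 divided by the M. tuberculosis H37Rv MIC from the microdilution panel assay.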

In data set [3] the test system is Mycobacterium avium. Kind of data set: Antimycobacterial activity against Mycobacterium avium CNCTC My 152/73 after 10 to 14 days by microdilution panel method. The format is functional. The procedure, abridged: (§1)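 Whole-cell microdilution panel assay on strains from the Czech National Collection of Type Cultures (M. tuberculosis H37Rv My 331/88, M. avium ssp. avium Chester My 80/72, M. avium My 152/73). MIC (μg/mL) was read visually as the lowest concentration of compound that inhibited mycobacterial growth.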

The test system of data set [4] is Mycobacterium avium. In words: Antimycobacterial activity against Mycobacterium avium CNCTC My 80/72 after 10 to 14 days by microdilution panel method. The format is functional. The procedure, abridged:
as §1
(In broth dilution the organism is exposed to a series of concentrations in liquid medium.)

The test system of a further data set is Mycobacterium kansasii. Kind of data set: Antimycobacterial activity against Mycobacterium kansasii CNCTC My 235/80 after 10 to 14 days by microdilution panel method. The format is functional. The procedure, abridged:
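Microdilution panel method. Strain obtained from Czech National Collection of Type Cultures (CNCTC My 235/80). MIC in μg/mL read visually as the lowest compound concentration that inhibited mycobacterial growth.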

Data set [5] deals with Mycobacterium tuberculosis. In words: Antimycobacterial activity against Mycobacterium tuberculosis H37Rv CNCTC My 331/88 after 10 to 14 days by microdilution panel method. It counts as functional. The essentials:
as §1

For data set [6], the system named is Mycobacterium tuberculosis. In words: Ratio of pyrazinamide MIC to compound MIC for Mycobacterium tuberculosis H37Rv CNCTC My 331/88. The format is functional.

We go through 21 compounds from ChEMBL document CHEMBL2311333, “Synthesis and antimycobacterial evaluation of pyrazinamide derivatives with benzylamino substitution” (Bioorg Med Chem Lett, 2013).

Turning to `COc1ccc(CNc2nc(C#N)cnc2C#N)cc1`, the “log K” value in data set [1] is recorded as 0.3259. The IC50 with HepG2 was determined as 95.9 µM. For the same compound, in data set [2], the “Selectivity Index” value is given as 0.5. The MIC with Mycobacterium avium [3] was > 100 µg/mL; in the data set on Mycobacterium avium [4], > 100 µg/mL; in the data set on Mycobacterium kansasii, 99 µM; in data set [5], 188 µM.
For the compound `N#Cc1cnc(C(N)=O)c(NCc2ccccc2)n1`, the “log K” value in data set [1] is given as 0.326. Moreover, the MIC (against Mycobacterium avium [3]; with Mycobacterium avium [4]; with Mycobacterium kansasii; in data set [5]) was > 100 µg/mL in each case.
`Cc1ccc(CNc2nc(C#N)cnc2C(N)=O)cc1`: the “log K” value in data set [1] came to 0.5533. The same compound yielded an IC50 with HepG2 of 54.6 µM. Further, the “Selectivity Index” value in data set [2] came to 1.2. Besides, the MIC was > 100 µg/mL against Mycobacterium avium [3], > 100 µg/mL against Mycobacterium avium [4], > 100 µg/mL against Mycobacterium kansasii and 47 µM in data set [5].
As to `COc1ccc(CNc2nc(C#N)cnc2C(N)=O)cc1`, the “log K” value in data set [1] amounted to 0.3074. Further, the MIC (against Mycobacterium avium [3]; with Mycobacterium avium [4]; against Mycobacterium kansasii; in data set [5]) was > 100 µg/mL throughout.
Consider `N#Cc1cnc(C(N)=O)c(NCc2ccc(N)cc2)n1`, for which, in data set [1], the “log K” value is -0.2005. In addition, the IC50 with HepG2 is > 1000 µM. Further, the “Selectivity Index” value in data set [2] is given as >21.3. In addition, the MIC against Mycobacterium avium [3] was > 100 µg/mL; with Mycobacterium avium [4] it was > 100 µg/mL; in the data set with Mycobacterium kansasii, > 100 µg/mL; in data set [5] it was 47 µM.
For `N#Cc1cnc(C(N)=O)c(NCc2cccc(Cl)c2)n1`, in data set [1], the “log K” value came to 0.5141. Besides, the MIC (in the data set with Mycobacterium avium [3]; against Mycobacterium avium [4]; against Mycobacterium kansasii; in data set [5]) was > 100 µg/mL each time.
Turning to `N#Cc1cnc(C(N)=O)c(NCc2ccc(Cl)cc2)n1`, the “log K” value in data set [1] was 0.5421. For the same compound, the MIC (against Mycobacterium avium [3]; against Mycobacterium avium [4]; in the data set on Mycobacterium kansasii; in data set [5]) was > 100 µg/mL throughout.
Take `N#Cc1cnc(C(N)=O)c(NCc2ccc(Cl)c(Cl)c2)n1`: the “log K” value in data set [1] is 0.7353. Moreover, the MIC (in the data set on Mycobacterium avium [3]; in the data set with Mycobacterium avium [4]; against Mycobacterium kansasii; in data set [5]) was > 100 µg/mL each time.
As for `N#Cc1cnc(C(N)=O)c(NCc2cccc([N+](=O)[O-])c2)n1`, the “log K” value in data set [1] was 0.1331. The compound further gave an IC50 in the data set with HepG2 of 457 µM. Further, the “Selectivity Index” value in data set [2] was determined as 5.4. The MIC against Mycobacterium avium [3] is > 100 µg/mL; against Mycobacterium avium [4], > 100 µg/mL; in the data set on Mycobacterium kansasii, > 100 µg/mL; in data set [5], 84 µM.
For `N#Cc1cnc(C(N)=O)c(NCc2cccc(C(F)(F)F)c2)n1`, in data set [1], the “log K” value is given as 0.5104. This compound displayed an IC50 in the data set with HepG2 of 27.8 µM. Moreover, in data set [2], the “Selectivity Index” value is 0.4. The MIC in the data set with Mycobacterium avium [3] was > 100 µg/mL; in the data set with Mycobacterium avium [4], > 100 µg/mL; in the data set on Mycobacterium kansasii, > 100 µg/mL; in data set [5], 78 µM.
In the case of `N#Cc1cnc(C#N)c(NCc2ccccc2)n1`, in data set [1], the “log K” value was determined as 0.335. In the data set on HepG2, this compound registered an IC50 of 60.8 µM. Besides, the “Selectivity Index” value in data set [2] was found to be 1.1. Besides, the MIC against Mycobacterium avium [3] is 53 µM; in the data set with Mycobacterium avium [4], 106 µM; against Mycobacterium kansasii, 106 µM; in data set [5] it was 53 µM.
With `Cc1ccc(CNc2nc(C#N)cnc2C#N)cc1`, in data set [6], the Ratio was 2. Moreover, the “log K” value in data set [1] is 0.5598. This compound also registered an IC50 in the data set with HepG2 of 70.8 µM. Moreover, the “Selectivity Index” value in data set [2] came out at 2.8. Moreover, the MIC against Mycobacterium avium [3] was > 100 µg/mL; in the data set on Mycobacterium avium [4], > 100 µg/mL; with Mycobacterium kansasii it was > 100 µg/mL; in data set [5], 25 µM.
Take `N#Cc1cnc(C#N)c(NCc2ccc(N)cc2)n1`: the “log K” value in data set [1] was -0.1621. Also, the IC50 with HepG2 turned out to be 549 µM. For the same compound, the “Selectivity Index” value in data set [2] is 5.5. Moreover, the MIC is > 100 µg/mL against Mycobacterium avium [3], > 100 µg/mL in the data set on Mycobacterium avium [4], > 100 µg/mL in the data set on Mycobacterium kansasii and 100 µM in data set [5].
With `N#Cc1cnc(C#N)c(NCc2cccc(Cl)c2)n1`, the “log K” value in data set [1] is given as 0.5456. Besides, the concentration for half-maximal inhibition (IC50) with HepG2 was 40 µM. For the same compound, the “Selectivity Index” value in data set [2] is 0.9. Also, the MIC is > 100 µg/mL with Mycobacterium avium [3], > 100 µg/mL against Mycobacterium avium [4], 46 µM in the data set on Mycobacterium kansasii and 46 µM in data set [5].
For the compound `N#Cc1cnc(C#N)c(NCc2ccc(Cl)cc2)n1`, in data set [1], the “log K” value was 0.5735. The same compound returned an IC50 with HepG2 of 35.5 µM. Besides, the “Selectivity Index” value in data set [2] is on record as 0.4. Besides, the minimum inhibitory concentration (MIC) is > 100 µg/mL against Mycobacterium avium [3], > 100 µg/mL in the data set with Mycobacterium avium [4], 46 µM with Mycobacterium kansasii and 93 µM in data set [5].
As for `N#Cc1cnc(C#N)c(NCc2ccc(Cl)c(Cl)c2)n1`, the “log K” value in data set [1] is listed as 0.783. Also, the minimal inhibitory concentration (MIC) (against Mycobacterium avium [3]; with Mycobacterium avium [4]; with Mycobacterium kansasii; in data set [5]) was > 100 µg/mL in each case.
With `N#Cc1cnc(C#N)c(NCc2cccc([N+](=O)[O-])c2)n1`, in data set [1], the “log K” value is reported as 0.2049. Also, the MIC (in the data set on Mycobacterium avium [3]; against Mycobacterium avium [4]; in the data set on Mycobacterium kansasii; in data set [5]) was > 100 µg/mL in each case.
`N#Cc1cnc(C#N)c(NCc2cccc(C(F)(F)F)c2)n1`: the “log K” value in data set [1] was found to be 0.5615. The MIC (in the data set on Mycobacterium avium [3]; in the data set with Mycobacterium avium [4]; in the data set with Mycobacterium kansasii; in data set [5]) was > 100 µg/mL each time.
Consider `Cc1ccccc1CNc1nc(C#N)cnc1C#N`, for which the “log K” value in data set [1] came to 0.5043. Besides, the MIC (with Mycobacterium avium [3]; with Mycobacterium avium [4]; against Mycobacterium kansasii; in data set [5]) was > 100 µg/mL each time.
For `NNC(=O)c1ccncc1` [ISONIAZID], the MIC against Mycobacterium avium [3] amounted to 23 µM; in the data set on Mycobacterium avium [4], 46 µM; in the data set on Mycobacterium kansasii, 91 µM; in data set [5], 11 µM.
`NC(=O)c1cnccn1` [PYRAZINAMIDE]: the “Selectivity Index” value in data set [2] stood at 775. Also, the MIC was > 100 µg/mL with Mycobacterium avium [3], > 100 µg/mL in the data set on Mycobacterium avium [4], > 100 µg/mL in the data set on Mycobacterium kansasii and 51 µM in data set [5].

As usually defined, the IC50 is the point on the concentration scale where inhibition reaches its midpoint. Read a low IC50 as inhibition by little substance. What is called MIC is the lowest concentration that inhibits growth of the organism. High values mean a less susceptible organism, low ones a more susceptible organism.
